These results are taken from ChEMBL document CHEMBL1125449, “Substitution on the Phe3 aromatic ring in cyclic delta opioid receptor-selective dermorphin/deltorphin tetrapeptide analogues: electronic and lipophilic requirements for receptor affinity” (J Med Chem, 1992).

SMILES strings stand for the structures. Positions of bridges follow the written chain, without caps; N, C: chain ends. Non-standard residues stand in square brackets, D forms with d. Residues, ends and D or L forms follow the SMILES beside them. Phe(4-NO2) = N[C@@H](Cc1ccc([N+](=O)[O-])cc1)C(=O)O; Phe(4-tBu) = CC(C)(C)c1ccc(C[C@H](N)C(=O)O)cc1; Phe(4-Cl) = N[C@@H](Cc1ccc(Cl)cc1)C(=O)O; Phe(3-F) = N[C@@H](Cc1cccc(F)c1)C(=O)O; Phe(4-F) = N[C@@H](Cc1ccc(F)cc1)C(=O)O; Phe(4-Me) = Cc1ccc(C[C@H](N)C(=O)O)cc1; Phe(2-F) = N[C@@H](Cc1ccccc1F)C(=O)O; mTyr = N[C@@H](Cc1cccc(O)c1)C(=O)O; Pen = CC(C)(S)[C@H](N)C(=O)O

In test [1] the target is T1, Mu-type opioid receptor (Cavia porcellus, UniProt P97266). Put plainly: Compound was tested for the inhibition of [3H]- [D-Ala2, N-MePhe4, Gly5-ol]-enkephalin (DAMGO) binding to Opioid receptor mu 1 in guinea pig brain homogenates. Format: tissue-based.
T1 sequence (P97266 whole entry): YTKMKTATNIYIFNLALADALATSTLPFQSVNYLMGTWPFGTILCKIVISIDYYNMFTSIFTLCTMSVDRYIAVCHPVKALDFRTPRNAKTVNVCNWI
In test [2] the target is Opioid receptors; mu & delta (Homo sapiens) (UniProt P41143+P35372). Put plainly: Ratio of binding affinity towards mu receptor to delta receptor. Format: protein assay.
Chain of Opioid receptors; mu & delta (Homo sapiens) (P35372 whole entry, looked up): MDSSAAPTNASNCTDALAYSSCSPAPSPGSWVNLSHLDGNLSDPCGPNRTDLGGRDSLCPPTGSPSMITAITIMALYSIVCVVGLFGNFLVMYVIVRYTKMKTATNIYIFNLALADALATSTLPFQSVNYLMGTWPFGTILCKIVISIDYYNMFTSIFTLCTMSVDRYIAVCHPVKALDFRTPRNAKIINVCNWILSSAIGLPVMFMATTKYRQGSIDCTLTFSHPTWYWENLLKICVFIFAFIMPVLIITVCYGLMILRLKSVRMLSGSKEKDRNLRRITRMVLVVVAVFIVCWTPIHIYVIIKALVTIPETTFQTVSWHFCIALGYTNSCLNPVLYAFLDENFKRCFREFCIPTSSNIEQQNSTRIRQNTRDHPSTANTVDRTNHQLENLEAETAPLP
Chain of Opioid receptors; mu & delta (Homo sapiens) (P41143 whole entry, looked up): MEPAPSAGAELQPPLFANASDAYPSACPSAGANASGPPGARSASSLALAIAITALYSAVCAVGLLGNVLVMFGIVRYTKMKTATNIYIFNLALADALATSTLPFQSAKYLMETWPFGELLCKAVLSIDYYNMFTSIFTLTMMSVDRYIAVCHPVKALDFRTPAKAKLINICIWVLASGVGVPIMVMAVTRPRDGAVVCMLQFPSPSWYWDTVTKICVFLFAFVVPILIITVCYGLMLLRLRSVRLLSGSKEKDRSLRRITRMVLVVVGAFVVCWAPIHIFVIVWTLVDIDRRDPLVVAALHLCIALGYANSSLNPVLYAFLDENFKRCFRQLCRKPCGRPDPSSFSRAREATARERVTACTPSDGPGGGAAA
Test [3] deals with T2, Kappa-type opioid receptor (Cavia porcellus, UniProt P41144). Put plainly: Compound was tested for the inhibition of [3H]- (U69,593) binding to Opioid receptor kappa 1 in guinea pig brain homogenates. Format: tissue-based.
T2 sequence (P41144 whole entry): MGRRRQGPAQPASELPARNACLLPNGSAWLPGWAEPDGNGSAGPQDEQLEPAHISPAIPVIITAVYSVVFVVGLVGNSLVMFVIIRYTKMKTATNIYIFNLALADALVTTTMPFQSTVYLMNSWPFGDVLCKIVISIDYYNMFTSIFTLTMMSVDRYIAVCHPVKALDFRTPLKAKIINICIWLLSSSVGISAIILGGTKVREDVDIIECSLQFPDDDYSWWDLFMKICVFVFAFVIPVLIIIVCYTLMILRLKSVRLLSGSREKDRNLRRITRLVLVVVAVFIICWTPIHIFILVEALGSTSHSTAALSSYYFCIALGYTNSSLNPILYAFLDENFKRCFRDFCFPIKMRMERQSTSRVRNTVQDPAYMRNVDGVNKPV
The target in test [4] is T2, Kappa-type opioid receptor. Put plainly: Compound was tested for the inhibition of [3H]- (U69,593) binding to opioid receptor kappa in guinea pig brain homogenates. Format: tissue-based. The method in brief: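 Guinea pig brain membranes (washed, preincubated 37 °C 30 min to remove endogenous opioids) in 50 mM Tris pH 7.4. Test compound preincubated with membranes 15 min at 25 °C, then 0.9 nM [3H]U69,593 added and incubated 90 min at 25 °C. Nonspecific binding defined with 10 μM U69,593. Filtration, scintillation counting. 12 concentrations, triplicate. IC50 by regression; Ki from saturation-derived KD.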

Test [5] deals with Mu-type opioid receptor (Cavia porcellus) (UniProt P97266). Put plainly: Ratio of binding affinity towards opioid receptor mu to opioid receptor delta.
Chain of Mu-type opioid receptor (Cavia porcellus) (P97266 whole entry): as the sequence (P97266 whole entry) above
For test [6], the target named is T1, Mu-type opioid receptor. Put plainly: Compound was tested for the inhibition of [3H]- [D-Ala2, N-MePhe4, Gly5-ol]-enkephalin (DAMGO) binding to opioid receptor mu in guinea pig brain homogenates. Format: tissue-based. The method in brief:
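Guinea pig brain membranes (washed, preincubated 37 °C 30 min to remove endogenous opioids) in 50 mM Tris pH 7.4. Test compound preincubated with membranes 15 min at 25 °C, then 0.6 nM [3H]DAMGO added and incubated 75 min at 25 °C. Nonspecific binding defined with 5 μM DAMGO. Filtration, scintillation counting. 12 concentrations, triplicate. IC50 by regression; Ki from saturation-derived KD.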

Take `CC1(C)SSC[C@H](NC(=O)[C@@H](N)Cc2ccc(O)cc2)C(=O)N[C@@H](Cc2ccc(O)cc2)C(=O)N[C@@H]1C(=O)O` (H-YCY[Pen]-OH; disulfide 2-4): the Ki at Mu-type opioid receptor [1] was 3.45 µM; in test [3] it was greater than 10 µM. In addition, the Ratio in test [2] came to 135.

Turning to `CC1(C)SSC[C@H](NC(=O)[C@@H](N)Cc2ccc(O)cc2)C(=O)N[C@@H](Cc2ccccc2F)C(=O)N[C@@H]1C(=O)O` (H-YC[Phe(2-F)][Pen]-OH; disulfide 2-4), the Ki in test [4] was greater than 10 µM; on Mu-type opioid receptor [6], 0.0919 µM. Besides, in test [5], the Ratio is 28.1.

For the compound `CC1(C)SSC[C@H](NC(=O)[C@@H](N)Cc2ccc(O)cc2)C(=O)N[C@@H](Cc2cccc(F)c2)C(=O)N[C@@H]1C(=O)O` (H-YC[Phe(3-F)][Pen]-OH; disulfide 2-4), the Ki is greater than 10 µM in test [4] and 0.0555 µM at Mu-type opioid receptor [6]. Also, in test [5], the Ratio was 19.2.

As for `CC1(C)SSC[C@H](NC(=O)[C@@H](N)Cc2ccc(O)cc2)C(=O)N[C@@H](Cc2ccc(Cl)cc2)C(=O)N[C@@H]1C(=O)O` (H-YC[Phe(4-Cl)][Pen]-OH; disulfide 2-4), the Ki in test [4] turned out to be 10 µM; at Mu-type opioid receptor [6], 0.327 µM. Besides, the Ratio in test [5] is 334.

Regarding `CC1(C)SSC[C@H](NC(=O)[C@@H](N)Cc2ccc(O)cc2)C(=O)N[C@@H](Cc2ccc(F)cc2)C(=O)N[C@@H]1C(=O)O` (H-YC[Phe(4-F)][Pen]-OH; disulfide 2-4), the Ki on Mu-type opioid receptor [1] was 0.161 µM; in test [3] it was greater than 10 µM. Also, the Ratio in test [2] came to 146.

Regarding `Cc1ccc(C[C@@H]2NC(=O)[C@@H](NC(=O)[C@@H](N)Cc3ccc(O)cc3)CSSC(C)(C)[C@@H](C(=O)O)NC2=O)cc1` (H-YC[Phe(4-Me)][Pen]-OH; disulfide 2-4), the Ki is greater than 10 µM in test [4] and 1.75 µM on Mu-type opioid receptor [6]. The Ratio in test [5] was 325.

Regarding `CC1(C)SSC[C@H](NC(=O)[C@@H](N)Cc2ccc(O)cc2)C(=O)N[C@@H](Cc2ccc([N+](=O)[O-])cc2)C(=O)N[C@@H]1C(=O)O` (H-YC[Phe(4-NO2)][Pen]-OH; disulfide 2-4), the Ki is 0.137 µM at Mu-type opioid receptor [1] and greater than 10 µM in test [3]. Besides, the Ratio in test [2] amounted to 82.5.

On to `CC(C)(C)c1ccc(C[C@@H]2NC(=O)[C@@H](NC(=O)[C@@H](N)Cc3ccc(O)cc3)CSSC(C)(C)[C@@H](C(=O)O)NC2=O)cc1` (H-YC[Phe(4-tBu)][Pen]-OH; disulfide 2-4), for which the Ki is 10 µM on Mu-type opioid receptor [1], greater than 10 µM in test [4], greater than 10 µM in test [3] and 10 µM on Mu-type opioid receptor [6]. Further, the Ratio in test [2] was 15; in test [5], 270.

With `CC1(C)SSC[C@H](NC(=O)[C@@H](N)Cc2ccc(O)cc2)C(=O)N[C@@H](Cc2cccc(O)c2)C(=O)N[C@@H]1C(=O)O` (H-YC[mTyr][Pen]-OH; disulfide 2-4), the Ki at Mu-type opioid receptor [1] is 3.4 µM; in test [4], greater than 10 µM; in test [3], greater than 10 µM; on Mu-type opioid receptor [6], 0.712 µM. Also, the Ratio in test [2] was found to be 22.3; in test [5], 76.6.

As a reminder, the Ki is a measure of affinity in units of concentration, obtained from inhibition or displacement.
